Source: ChEMBL document CHEMBL5058577, “EUbOPEN Chemogenomics Library 2 (Multiplex)” (2022)

Tested on: U2OS
Assay: Multiplex assay against U2OS
Format: toxicity, cell-based
Conditions: human
Outline: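 Cells were classed with CellPathfinder machine-learning gating, first as Hoechst high-intensity objects or normal cells, then (normal cells) as healthy, pyknosed or fragmented nuclei, and finally (pyknosed cells) as mitotic or apoptotic. Staining of live cells at seeding used Hoechst33342, BioTracker Green Microtubule Cytoskeleton Dye, MitoTracker Red and Annexin V Alexa Fluor 680, with imaging on a CQ1 microscope at 37°C and 5% CO2 after compound addition. Tubulin, mitochondrial-mass and membrane-permeability phenotypes are per cents of healthy-nucleus cells.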

[1] = 12 h, 1 µM, compound concentration 1 uM, replicate 1
[2] = 12 h, 1 µM, compound concentration 1 uM, replicate 2
[3] = 12 h, 10 µM, compound concentration 10 uM, replicate 1
[4] = 12 h, 10 µM, compound concentration 10 uM, replicate 2
[5] = 24 h, 1 µM, compound concentration 1 uM, replicate 1
[6] = 24 h, 1 µM, compound concentration 1 uM, replicate 2
[7] = 24 h, 10 µM, compound concentration 10 uM, replicate 1
[8] = 24 h, 10 µM, compound concentration 10 uM, replicate 2
[9] = 48 h, 1 µM, compound concentration 1 uM, replicate 1
[10] = 48 h, 1 µM, compound concentration 1 uM, replicate 2
[11] = 48 h, 10 µM, compound concentration 10 uM, replicate 1
[12] = 48 h, 10 µM, compound concentration 10 uM, replicate 2

Cl.Clc1ccc2nsnc2c1NC1=NCCN1 [TIZANIDINE HYDROCHLORIDE]
Population Apoptotic (%) [1]: 82%
Population Fragmented Nuclei (%) [1]: 20%
Population Healthy Nuclei (%) [1]: 73%
Population Hoechst High Intensity Objects (%) [1]: 2%
Population Membrane Permeable-Phenotype (%) [1]: 6%
Population Mitochondria Different-Phenotype (%) [1]: 1%
Population Mitotic Cells (%) [1]: 17%
Population Normal (%) [1]: 97%
Population Pyknosed Nuclei (%) [1]: 5%
Population Tubulin-Different-Phenotype (%) [1]: 2%
Total Cell Count [1]: 306
Population Apoptotic (%) [2]: 85%
Population Fragmented Nuclei (%) [2]: 10%
Population Healthy Nuclei (%) [2]: 78%
Population Hoechst High Intensity Objects (%) [2]: 1%
Population Membrane Permeable-Phenotype (%) [2]: 3%
Population Mitochondria Different-Phenotype (%) [2]: 2%
Population Mitotic Cells (%) [2]: 14%
Population Normal (%) [2]: 98%
Population Pyknosed Nuclei (%) [2]: 10%
Population Tubulin-Different-Phenotype (%) [2]: 3%
Total Cell Count [2]: 140
Population Apoptotic (%) [3]: 77%
Population Fragmented Nuclei (%) [3]: 31%
Population Healthy Nuclei (%) [3]: 61%
Population Hoechst High Intensity Objects (%) [3]: 2%
Population Membrane Permeable-Phenotype (%) [3]: 7%
Population Mitochondria Different-Phenotype (%) [3]: 2%
Population Mitotic Cells (%) [3]: 22%
Population Normal (%) [3]: 97%
Population Pyknosed Nuclei (%) [3]: 6%
Population Tubulin-Different-Phenotype (%) [3]: 2%
Total Cell Count [3]: 280
Population Apoptotic (%) [4]: 90%
Population Fragmented Nuclei (%) [4]: 22%
Population Healthy Nuclei (%) [4]: 66%
Population Membrane Permeable-Phenotype (%) [4]: 14%
Population Mitochondria Different-Phenotype (%) [4]: 7%
Population Mitotic Cells (%) [4]: 10%
Population Pyknosed Nuclei (%) [4]: 10%
Population Tubulin-Different-Phenotype (%) [4]: 15%
Total Cell Count [4]: 98
Population Apoptotic (%) [5]: 90%
Population Fragmented Nuclei (%) [5]: 19%
Population Healthy Nuclei (%) [5]: 72%
Population Hoechst High Intensity Objects (%) [5]: 0%
Population Membrane Permeable-Phenotype (%) [5]: 4%
Population Mitochondria Different-Phenotype (%) [5]: 2%
Population Mitotic Cells (%) [5]: 9%
Population Normal (%) [5]: 99%
Population Pyknosed Nuclei (%) [5]: 8%
Population Tubulin-Different-Phenotype (%) [5]: 5%
Total Cell Count [5]: 381
Population Apoptotic (%) [6]: 89%
Population Fragmented Nuclei (%) [6]: 15%
Population Healthy Nuclei (%) [6]: 73%
Population Hoechst High Intensity Objects (%) [6]: 4%
Population Membrane Permeable-Phenotype (%) [6]: 7%
Population Mitochondria Different-Phenotype (%) [6]: 4%
Population Mitotic Cells (%) [6]: 10%
Population Normal (%) [6]: 95%
Population Pyknosed Nuclei (%) [6]: 11%
Population Tubulin-Different-Phenotype (%) [6]: 6%
Total Cell Count [6]: 172
Population Apoptotic (%) [7]: 65%
Population Fragmented Nuclei (%) [7]: 29%
Population Healthy Nuclei (%) [7]: 62%
Population Hoechst High Intensity Objects (%) [7]: 2%
Population Membrane Permeable-Phenotype (%) [7]: 4%
Population Mitochondria Different-Phenotype (%) [7]: 1%
Population Mitotic Cells (%) [7]: 34%
Population Normal (%) [7]: 97%
Population Pyknosed Nuclei (%) [7]: 8%
Population Tubulin-Different-Phenotype (%) [7]: 1%
Total Cell Count [7]: 327
Population Apoptotic (%) [8]: 86%
Population Fragmented Nuclei (%) [8]: 25%
Population Healthy Nuclei (%) [8]: 61%
Population Membrane Permeable-Phenotype (%) [8]: 12%
Population Mitochondria Different-Phenotype (%) [8]: 7%
Population Mitotic Cells (%) [8]: 13%
Population Pyknosed Nuclei (%) [8]: 13%
Population Tubulin-Different-Phenotype (%) [8]: 11%
Total Cell Count [8]: 118
Population Apoptotic (%) [9]: 86%
Population Fragmented Nuclei (%) [9]: 11%
Population Healthy Nuclei (%) [9]: 80%
Population Hoechst High Intensity Objects (%) [9]: 1%
Population Membrane Permeable-Phenotype (%) [9]: 2%
Population Mitochondria Different-Phenotype (%) [9]: 1%
Population Mitotic Cells (%) [9]: 13%
Population Normal (%) [9]: 98%
Population Pyknosed Nuclei (%) [9]: 7%
Population Tubulin-Different-Phenotype (%) [9]: 2%
Total Cell Count [9]: 512
Population Apoptotic (%) [10]: 90%
Population Fragmented Nuclei (%) [10]: 17%
Population Healthy Nuclei (%) [10]: 74%
Population Hoechst High Intensity Objects (%) [10]: 3%
Population Membrane Permeable-Phenotype (%) [10]: 5%
Population Mitochondria Different-Phenotype (%) [10]: 2%
Population Mitotic Cells (%) [10]: 9%
Population Normal (%) [10]: 96%
Population Pyknosed Nuclei (%) [10]: 8%
Population Tubulin-Different-Phenotype (%) [10]: 3%
Total Cell Count [10]: 260
Population Apoptotic (%) [11]: 93%
Population Fragmented Nuclei (%) [11]: 18%
Population Healthy Nuclei (%) [11]: 75%
Population Hoechst High Intensity Objects (%) [11]: 2%
Population Membrane Permeable-Phenotype (%) [11]: 5%
Population Mitochondria Different-Phenotype (%) [11]: 1%
Population Mitotic Cells (%) [11]: 6%
Population Normal (%) [11]: 97%
Population Pyknosed Nuclei (%) [11]: 6%
Population Tubulin-Different-Phenotype (%) [11]: 3%
Total Cell Count [11]: 459
Population Apoptotic (%) [12]: 76%
Population Fragmented Nuclei (%) [12]: 22%
Population Healthy Nuclei (%) [12]: 65%
Population Hoechst High Intensity Objects (%) [12]: 4%
Population Membrane Permeable-Phenotype (%) [12]: 15%
Population Mitochondria Different-Phenotype (%) [12]: 5%
Population Mitotic Cells (%) [12]: 23%
Population Normal (%) [12]: 95%
Population Pyknosed Nuclei (%) [12]: 11%
Population Tubulin-Different-Phenotype (%) [12]: 7%
Total Cell Count [12]: 149
